Test results as given in ChEMBL document CHEMBL1123853, “A novel class of cardiotonics. Synthesis and pharmacological properties of [4-(substituted-amino)phenyl]pyridazinones and related derivatives” (1987).

Assays:
Canis familiaris [1] = assay: Inotropic activity determined by evaluating the % change in contractile force (CF) of right ventricle at a dose of 10 ug/kg administered intravenously […]; assay type: functional, Canis lupus familiaris, Heart right ventricle
Procedure, shortened: (§1)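 Mongrel dogs of either sex, 7–15 kg, anesthetized with sodium pentobarbital (30 mg/kg iv), open-chest, intubated and ventilated on room air. Compounds given intravenously. A femoral artery catheter with pressure transducer recorded SBP and DBP. dP/dtmax, right ventricular contractile force, cardiac output and heart rate were also recorded, as % change at each iv dose.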

Canis familiaris [2] = assay: Inotropic activity determined by evaluating the % change in Diastolic Blood Pressure (DBP) at a dose of 10 ug/kg administered intravenously […]; assay type: functional, Canis lupus familiaris; procedure, shortened: as §1
Canis familiaris [3] = assay: Inotropic activity determined by evaluating the % change in contractile force (CF) of right ventricle at a dose of 3 ug/kg administered intravenously […]; assay type: functional, Canis lupus familiaris, Heart right ventricle; procedure, shortened: as §1
Canis familiaris [4] = assay: Inotropic activity determined by evaluating the % change in Cardiac out put (CO)at a dose of 10 ug/kg administered intravenously […]; assay type: functional, Canis lupus familiaris; procedure, shortened: as §1
Canis familiaris [5] = assay: Inotropic activity determined by evaluating the % change in Systolic Blood Pressure (SBP) at a dose of 10 ug/kg administered intravenously […]; assay type: functional, Canis lupus familiaris; procedure, shortened: as §1
Canis familiaris [6] = assay: Inotropic activity determined by evaluating the maximum rate of rise in left ventricular pressure at a dose of 3 ug/kg administered intravenously […]; assay type: functional, Canis lupus familiaris, Muscle tissue; procedure, shortened: as §1
Canis familiaris [7] = assay: Inotropic activity determined by evaluating the % change in Heart Rate (HR) at a dose of 1 ug/kg administered intravenously […]; assay type: functional, Canis lupus familiaris; procedure, shortened: as §1
Canis familiaris [8] = assay: Inotropic activity determined by evaluating the % change in Systolic Blood Pressure (SBP) at a dose of 3 ug/kg administered intravenously […]; assay type: functional, Canis lupus familiaris, Muscle tissue; procedure, shortened: as §1
Canis familiaris [9] = assay: Inotropic activity determined by evaluating the % change in Cardiac out put (CO)at a dose of 3 ug/kg administered intravenously […]; assay type: functional, Canis lupus familiaris; procedure, shortened: as §1
Canis familiaris [10] = assay: Inotropic activity determined by evaluating the % change in Cardiac out put (CO)at a dose of 1 ug/kg administered intravenously […]; assay type: functional, Canis lupus familiaris; procedure, shortened: as §1
Canis familiaris [11] = assay: Inotropic activity determined by evaluating the % change in Diastolic Blood Pressure (DBP) at a dose of 1 ug/kg administered intravenously […]; assay type: functional, Canis lupus familiaris; procedure, shortened: as §1
Canis familiaris [12] = assay: Inotropic activity determined by evaluating the % change in Heart Rate (HR) at a dose of 3 ug/kg administered intravenously […]; assay type: functional, Canis lupus familiaris; procedure, shortened: as §1
Canis familiaris [13] = assay: Inotropic activity determined by evaluating the % change in contractile force (CF) of right ventricle at a dose of 1 ug/kg administered intravenously […]; assay type: functional, Canis lupus familiaris, Heart right ventricle; procedure, shortened: as §1
Canis familiaris [14] = assay: Inotropic activity determined by evaluating the % change in Heart Rate (HR) at a dose of 10 ug/kg administered intravenously […]; assay type: functional, Canis lupus familiaris; procedure, shortened: as §1
Canis familiaris [15] = assay: Inotropic activity determined by evaluating the % change in Diastolic Blood Pressure (DBP) at a dose of 3 ug/kg administered intravenously […]; assay type: functional, Canis lupus familiaris; procedure, shortened: as §1
Canis familiaris [16] = species: Canis familiaris; assay: Positive inotropic in the isolated papillary muscle of the dog.; assay type: functional, Canis lupus familiaris
Procedure, shortened: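 Right ventricular anterior papillary muscle with septum, from mongrel dogs (7–12 kg, pentobarbital 30 mg/kg iv). It was perfused at about 100 mmHg via the septal artery with blood from a heparinized donor dog and paced at 120/min (1 ms pulses, about 1.5× threshold). Isometric tension was recorded. Saline solutions were injected intra-arterially, with amrinone as reference. ED15 (15% rise in developed tension) was taken from log dose-response curves. Results are mean ± SEM (n = 7) or mean ± range (n = 2).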

Canis familiaris [17] = assay: Inotropic activity determined by evaluating the % change in Systolic Blood Pressure (SBP) at a dose of 1 ug/kg administered intravenously […]; assay type: functional, Canis lupus familiaris, Muscle tissue; procedure, shortened: as §1
Canis familiaris [18] = species: Canis familiaris; assay: Positive inotropic activity determined in the […](that produced 30% increase in dose- response curves [dP/dt(max)]); assay type: functional; conditions: Canis lupus familiaris
Procedure, shortened: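 In the anesthetized open-chest dog (mongrel, 7–15 kg, pentobarbital 30 mg/kg iv, ventilated on room air), compounds were given intravenously and LV dP/dtmax was recorded. The dose giving a 30% rise in dP/dtmax was read from the dose-response curves. Results are mean ± SEM (n = 3) or mean ± range (n = 2).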

Canis familiaris [19] = assay: Inotropic activity determined by evaluating the maximum rate of rise in left ventricular pressure at a dose of 10 ug/kg administered intravenously […]; assay type: functional, Canis lupus familiaris, Muscle tissue; procedure, shortened: as §1
Canis familiaris [20] = assay: Inotropic activity determined by evaluating the maximum rate of rise in left ventricular pressure at a dose of 1 ug/kg administered intravenously […]; assay type: functional, Canis lupus familiaris, Muscle tissue; procedure, shortened: as §1
Canis familiaris [21] = assay: Inotropic activity determined by evaluating the % change in Diastolic Blood Pressure (DBP) at a dose of 30 ug/kg administered intravenously […]; assay type: functional, Canis lupus familiaris; procedure, shortened: as §1
Canis familiaris [22] = assay: Inotropic activity determined by evaluating the maximum rate of rise in left ventricular pressure at a dose of 30 ug/kg administered intravenously […]; assay type: functional, Canis lupus familiaris, Muscle tissue; procedure, shortened: as §1
Canis familiaris [23] = assay: Inotropic activity determined by evaluating the % change in contractile force (CF) of right ventricle at a dose of 30 ug/kg administered intravenously […]; assay type: functional, Canis lupus familiaris, Heart right ventricle; procedure, shortened: as §1
Canis familiaris [24] = assay: Inotropic activity determined by evaluating the % change in Systolic Blood Pressure (SBP) at a dose of 30 ug/kg administered intravenously […]; assay type: functional, Canis lupus familiaris, Muscle tissue; procedure, shortened: as §1
Canis familiaris [25] = assay: Inotropic activity determined by evaluating the % change in Cardiac out put (CO)at a dose of 30 ug/kg administered intravenously […]; assay type: functional, Canis lupus familiaris; procedure, shortened: as §1
Canis familiaris [26] = assay: Inotropic activity determined by evaluating the % change in Heart Rate (HR) at a dose of 30 ug/kg administered intravenously […]; assay type: functional, Canis lupus familiaris; procedure, shortened: as §1

Row | Compound | Change of CF (Canis familiaris [1]) [%] | Change of DBP (Canis familiaris [2]) [%] | Change of CF (Canis familiaris [3]) [%] | Change of CO (Canis familiaris [4]) [%] | Change of SBP (Canis familiaris [5]) [%] | dP/dt (Canis familiaris [6]) [%] | Change of SBP (Canis familiaris [8]) [%] | Change of CO (Canis familiaris [9]) [%] | Change of HR (Canis familiaris [12]) [%] | Change of HR (Canis familiaris [14]) [%] | Change of DBP (Canis familiaris [15]) [%] | ED15 (Canis familiaris [16]) [µg] | ED30 (Canis familiaris [18]) [µg/kg] | dP/dt (Canis familiaris [19]) [%] | further results
1 | CC1CC(=O)NN=C1c1ccc(Nc2ccncc2)cc1.Cl (stereo not given) | 61.5 | -31.4 | 22.7 | 24.5 | -23.6 | 19.5 | -14.1 | 11.7 | 15.8 | 25.1 | -21.2 | 1.5 | 4.4 | 58.4 | Change of HR (Canis familiaris [7]): 3.4%; Change of CO (Canis familiaris [10]): 5.1%; Change of DBP (Canis familiaris [11]): -7.3%; Change of CF (Canis familiaris [13]): 7.9%; Change of SBP (Canis familiaris [17]): -4.7%; dP/dt (Canis familiaris [20]): 8.1%
2 | Cl.O=C1CCC(c2ccc(Nc3ccncc3)cc2)=NN1 | 56.4 | -22 | 34.4 | 17.2 | -16.1 | 20.9 | -7.9 | 12.6 | 5.8 | 9.9 | -10.9 | 4.1 | 8.5 | 37.3 | Change of DBP (Canis familiaris [21]): -32.9%; dP/dt (Canis familiaris [22]): 69.1%; Change of CF (Canis familiaris [23]): 78.9%; Change of SBP (Canis familiaris [24]): -24.9%; Change of CO (Canis familiaris [25]): 27.7%; Change of HR (Canis familiaris [26]): 17.4%
